Test results taken from ChEMBL document CHEMBL5257040, “Discovery of VU2957 (Valiglurax): An mGlu4 Positive Allosteric Modulator Evaluated as a Preclinical Candidate for the Treatment of Parkinson's Disease” (ACS Med Chem Lett, 2019).

Columns and labels:
[1] = Oral bioavailability in Cynomolgus monkey at 3 mg/kg and measured upto 24 hrs by LC-MS/MS analysis; assay type: ADME, organism-based, Macaca fascicularis; details: in vivo
Outline: (§1)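 Single-dose iv and oral PK in separate arms: mouse 1 mg/kg iv / 3 mg/kg po, SD rat 0.2/3, beagle 0.5/3, cynomolgus 0.2/3 mg/kg. Plasma parameters (Vss, Tmax, F) are means of two to three animals per species.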

[2] = Tmax in Sprague-Dawley rat at 3 mg/kg, po and measured upto 24 hrs by LC-MS/MS analysis; assay type: ADME, organism-based; details: in vivo; outline: as §1
[3] = Solubility of compound intestinal fluid assessed as AUC administered as active pharmaceutical ingredient (API) formulation; assay type: ADME
[4] = Volume of distribution at steady state in Beagle dog at 0.5 mg/kg, iv and measured upto 24 hrs by LC-MS/MS analysis; assay type: ADME, organism-based, Canis lupus familiaris; details: in vivo, read-out: Vdss; outline: as §1
[5] = Oral bioavailability in Cynomolgus monkey at 3 mg/kg administered as spray-dried dispersion formulation and measured upto 24 hrs by LC-MS/MS analysis; assay type: ADME, organism-based, Macaca fascicularis; details: in vivo
Outline: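 Cynomolgus oral dosing used a spray-dried dispersion of the compound with HPMCP-HP55 polymer at a 25%/75% drug-to-polymer ratio. Oral bioavailability (%F) was determined from plasma exposure.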

[6] = Cmax in Sprague-Dawley rat at 3 mg/kg, po administered as spray-dried dispersion formulation and measured after 24 hrs by LC-MS/MS analysis; assay type: ADME, organism-based; set-up: time 24 hrs, dose 3 mg/kg, route po; details: in vivo
Outline: (§2)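 Rats were dosed orally at 3, 10 and 30 mg/kg with a spray-dried dispersion of the free base and HPMCP-HP55 polymer (25%/75%), in 30% Dexolve. Total plasma Cmax and AUC were measured, N = 3.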

[7] = Elimination half life in Cynomolgus monkey at 0.2 mg/kg, iv and measured upto 24 hrs by LC-MS/MS analysis; assay type: ADME, organism-based, Macaca fascicularis; details: in vivo, read-out: beta t1/2 (converted)
Outline: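 Single intravenous doses: mouse 1 mg/kg, SD rat 0.2 mg/kg, beagle dog 0.5 mg/kg, cynomolgus monkey 0.2 mg/kg. Plasma clearance, Vss and elimination half-life came from the plasma profiles. Values are means of two to three animals.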

[8] = Unbound brain-to-plasma concentration ratio in Sprague-Dawley rat at 0.2 mg/kg, iv and measured upto 24 hrs by LC-MS/MS analysis; assay type: ADME, organism-based; details: read-out: K(p,uu,brain)
[9] = Metabolic stability in dog liver microsomes assessed as intrinsic clearance at 1 uM preincubated for 5 mins followed by NADPH addition and measured for 45 mins by LC/MS/MS analysis; assay type: ADME, Canis lupus familiaris, Microsome; details: time 50 min, read-out: CLH
[10] = Drug uptake in plasma of haloperidol-induced catalepsy Sprague-Dawley rat model at 0.3 to 30 mg/kg,po; assay type: ADME, organism-based; details: in vivo, dose 0.3-30 mg/kg
Outline: (§3)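 Rats were given haloperidol 1.5 mg/kg i.p. to induce catalepsy and dosed orally at 0.3–30 mg/kg, N = 8–10 per group. Total plasma and CSF concentrations were measured alongside the catalepsy read-out. Satellite rats were used for PK in the time-course study.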

[11] = Drug uptake in cerebrospinal fluid of haloperidol-induced catalepsy Sprague-Dawley rat model at 0.3 to 30 mg/kg,po; assay type: ADME, organism-based; details: in vivo, dose 0.3-30 mg/kg, read-out: Ct; outline: as §3
[12] = target: hERG (KCNH2) (Homo sapiens, UniProt Q12809); assay: Inhibition of human ERG at 10 uM; assay type: toxicity
Outline: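 Eurofins Cardiac Profiler functional electrophysiology panel of potassium, calcium and sodium cardiac ion channels, including hERG. Compound tested at 10 μM, reported as percent inhibition.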

[13] = Genotoxicity in Salmonella typhimurium TA98 by Ames test; assay type: toxicity; details: salmonella enterica subsp. enterica serovar typhimurium
Outline: (§4)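 Ames bacterial reverse mutation test in strains TA98 and […], run with and without S9 metabolic activation.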

[14] = Genotoxicity in Salmonella typhimurium […] by Ames test; assay type: toxicity; details: salmonella enterica subsp. enterica serovar typhimurium; outline: as §4
[15] = target: Metabotropic glutamate receptor 8 (Rattus norvegicus, UniProt P70579); assay: Positive allosteric modulator activity at rat mGlu8 in human HEK cells co-expressing […] assessed as increase in by thallium flux preincubated for 2.5 mins followed by gluatamate addition by thallium flux assay; assay type: cell-based
[16] = AUC (0 to infinity) in CD-1 mouse plasma at 3 mg/kg, po and measured upto 24 hrs by LC-MS/MS analysis; assay type: ADME, organism-based; set-up: dose 3 mg/kg, time < 24 hrs, route po
Outline: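 Single oral 3 mg/kg dose in mouse, SD rat, beagle dog and cynomolgus monkey. Total plasma exposure after the oral dose gave Cmax, Tmax, AUC0-inf and F. Values are means of two to three animals.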

[17] = Protein binding in human plasma assessed as fraction unbound incubated for 4 hrs by equilibrium dialysis based LC/MS/MS analysis; assay type: ADME, cell-free
[18] = target: Metabotropic glutamate receptor 2 (Rattus norvegicus, UniProt P31421); assay: Positive allosteric modulator activity at rat mGlu2 in human HEK cells co-expressing […] assessed as increase in by thallium flux preincubated for 2.5 mins followed by gluatamate addition by thallium flux assay; assay type: cell-based
[19] = target: Amine oxidase [flavin-containing] A (Homo sapiens, UniProt P21397); assay: Binding affinity to MAO-A (unknown origin)
[20] = target: Cytochrome P450 3A4 (Homo sapiens, UniProt P08684); assay: Induction of CYP3A4 in human hepatocytes; assay type: ADME, cell-based
Outline: (§5)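 CYP1A2, 2B6 and 3A4 induction measured in human hepatocytes.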

[21] = Unbound drug concentration in Sprague-Dawley rat brain at 0.2 mg/kg, iv and measured upto 24 hrs by LC-MS/MS analysis; assay type: ADME, organism-based
[22] = target: Kv4.3/KChIP2 (Homo sapiens, UniProt Q9NS61+Q9UK17); assay: Inhibition of Kv4.3/KChIP2 (unknown origin) at 10 uM; assay type: toxicity
Outline: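 Cardiac ion channel electrophysiology (functional EP) panel, with percent inhibition measured at 10 μM.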

[23] = target: T1, Cytochrome P450 1A2 (Homo sapiens, UniProt P05177); assay: Inhibition of CYP1A2 in human liver microsomes using […] as substrate preincubated for 15 mins followed by NADPH addition and measured after 8 mins by LC/MS/MS analysis; assay type: ADME, Microsome
[24] = Protein binding in rat plasma assessed as fraction unbound incubated for 4 hrs by equilibrium dialysis based LC/MS/MS analysis; assay type: ADME, cell-free
[25] = Brain to plasma permeability coefficient, Kp in Sprague-Dawley rat at 0.2 mg/kg, iv and measured upto 24 hrs by LC-MS/MS analysis; assay type: ADME, organism-based
Outline: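 Total brain to total plasma partition coefficient (Kp) measured in mouse, SD rat and cynomolgus monkey. The unbound ratio (Kp,uu) was corrected with brain homogenate binding. Values are means of two to three animals.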

[26] = target: Cytochrome P450 2D6 (Homo sapiens, UniProt P10635); assay: Inhibition of CYP2D6 in human liver microsomes using […] as substrate preincubated for 15 mins followed by NADPH addition and measured after 8 mins by LC/MS/MS analysis; assay type: ADME, Microsome
[27] = Lipophilicity, logP of the compound; assay type: physicochemical; details: octanol/water
[28] = target: Cytochrome P450 2C9 (Homo sapiens, UniProt P11712); assay: Inhibition of CYP2C9 in human liver microsomes using […] as substrate preincubated for 15 mins followed by NADPH addition and measured after 8 mins by LC/MS/MS analysis; assay type: ADME, Microsome
[29] = target: T1, Cytochrome P450 1A2; assay: Induction of CYP1A2 in human hepatocytes; assay type: ADME, cell-based; outline: as §5
[30] = Genotoxicity in Salmonella typhimurium […] in presence of S9 fraction by Ames test; assay type: toxicity, subcellular; details: salmonella enterica subsp. enterica serovar typhimurium; outline: as §4
[31] = Cmax in Sprague-Dawley rat at 10 mg/kg, po administered as spray-dried dispersion formulation and measured after 24 hrs by LC-MS/MS analysis; assay type: ADME, organism-based; set-up: dose 10 mg/kg, time 24 hrs, route po; details: in vivo; outline: as §2

T1 sequence (P05177 whole entry): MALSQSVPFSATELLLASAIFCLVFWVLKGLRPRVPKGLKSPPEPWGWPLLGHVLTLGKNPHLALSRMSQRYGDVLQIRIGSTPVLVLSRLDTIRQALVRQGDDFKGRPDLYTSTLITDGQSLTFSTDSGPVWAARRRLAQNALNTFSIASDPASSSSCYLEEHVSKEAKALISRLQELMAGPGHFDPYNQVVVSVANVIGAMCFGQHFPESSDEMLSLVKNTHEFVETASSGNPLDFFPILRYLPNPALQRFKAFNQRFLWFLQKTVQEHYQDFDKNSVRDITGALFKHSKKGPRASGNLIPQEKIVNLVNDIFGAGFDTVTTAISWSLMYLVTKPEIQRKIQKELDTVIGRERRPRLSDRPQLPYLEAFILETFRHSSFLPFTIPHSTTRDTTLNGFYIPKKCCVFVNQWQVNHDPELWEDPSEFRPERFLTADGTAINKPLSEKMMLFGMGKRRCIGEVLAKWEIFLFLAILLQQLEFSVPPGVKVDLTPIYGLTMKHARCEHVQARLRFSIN
Chain of Cytochrome P450 2C9 (P11712 whole entry): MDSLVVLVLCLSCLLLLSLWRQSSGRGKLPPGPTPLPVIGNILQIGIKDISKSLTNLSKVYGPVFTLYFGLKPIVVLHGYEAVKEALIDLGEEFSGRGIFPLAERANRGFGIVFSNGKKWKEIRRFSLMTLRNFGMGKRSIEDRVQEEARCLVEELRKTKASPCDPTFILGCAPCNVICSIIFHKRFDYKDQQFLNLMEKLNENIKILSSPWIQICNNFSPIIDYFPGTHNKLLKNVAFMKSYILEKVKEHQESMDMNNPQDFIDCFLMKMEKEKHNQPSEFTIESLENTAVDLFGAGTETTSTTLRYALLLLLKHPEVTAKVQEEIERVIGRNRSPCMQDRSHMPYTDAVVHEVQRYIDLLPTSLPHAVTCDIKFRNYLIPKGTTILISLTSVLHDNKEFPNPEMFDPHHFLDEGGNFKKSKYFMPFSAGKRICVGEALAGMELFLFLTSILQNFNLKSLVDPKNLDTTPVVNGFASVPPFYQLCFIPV
Chain of Cytochrome P450 3A4 (P08684 whole entry): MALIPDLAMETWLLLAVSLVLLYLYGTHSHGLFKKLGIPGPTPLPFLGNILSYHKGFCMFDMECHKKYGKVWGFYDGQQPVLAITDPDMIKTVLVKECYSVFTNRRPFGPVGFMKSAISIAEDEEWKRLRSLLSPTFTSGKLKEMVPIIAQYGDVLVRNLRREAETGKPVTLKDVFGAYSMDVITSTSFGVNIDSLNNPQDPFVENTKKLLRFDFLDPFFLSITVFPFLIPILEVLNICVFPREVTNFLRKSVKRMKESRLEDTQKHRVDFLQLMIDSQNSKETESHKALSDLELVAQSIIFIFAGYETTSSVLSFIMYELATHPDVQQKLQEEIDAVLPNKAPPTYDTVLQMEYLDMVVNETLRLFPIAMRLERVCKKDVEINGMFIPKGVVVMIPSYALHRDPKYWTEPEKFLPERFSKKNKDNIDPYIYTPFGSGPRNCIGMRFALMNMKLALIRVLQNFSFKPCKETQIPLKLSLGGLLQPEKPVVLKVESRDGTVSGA
Chain of Cytochrome P450 2D6 (P10635 whole entry): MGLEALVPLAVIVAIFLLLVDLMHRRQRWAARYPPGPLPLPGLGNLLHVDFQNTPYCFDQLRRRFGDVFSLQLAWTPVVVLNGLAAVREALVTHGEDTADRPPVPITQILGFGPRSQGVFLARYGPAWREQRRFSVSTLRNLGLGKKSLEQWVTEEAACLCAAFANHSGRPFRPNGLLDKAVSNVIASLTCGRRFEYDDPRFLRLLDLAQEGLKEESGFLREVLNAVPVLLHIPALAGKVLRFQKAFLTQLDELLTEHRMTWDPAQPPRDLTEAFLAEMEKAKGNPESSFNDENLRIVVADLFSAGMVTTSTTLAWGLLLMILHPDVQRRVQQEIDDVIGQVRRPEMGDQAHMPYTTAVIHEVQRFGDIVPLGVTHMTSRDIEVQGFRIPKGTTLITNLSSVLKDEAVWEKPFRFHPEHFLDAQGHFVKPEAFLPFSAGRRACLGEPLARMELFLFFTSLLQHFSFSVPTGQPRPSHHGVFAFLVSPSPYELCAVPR
Chain of hERG (KCNH2) (Q12809 whole entry): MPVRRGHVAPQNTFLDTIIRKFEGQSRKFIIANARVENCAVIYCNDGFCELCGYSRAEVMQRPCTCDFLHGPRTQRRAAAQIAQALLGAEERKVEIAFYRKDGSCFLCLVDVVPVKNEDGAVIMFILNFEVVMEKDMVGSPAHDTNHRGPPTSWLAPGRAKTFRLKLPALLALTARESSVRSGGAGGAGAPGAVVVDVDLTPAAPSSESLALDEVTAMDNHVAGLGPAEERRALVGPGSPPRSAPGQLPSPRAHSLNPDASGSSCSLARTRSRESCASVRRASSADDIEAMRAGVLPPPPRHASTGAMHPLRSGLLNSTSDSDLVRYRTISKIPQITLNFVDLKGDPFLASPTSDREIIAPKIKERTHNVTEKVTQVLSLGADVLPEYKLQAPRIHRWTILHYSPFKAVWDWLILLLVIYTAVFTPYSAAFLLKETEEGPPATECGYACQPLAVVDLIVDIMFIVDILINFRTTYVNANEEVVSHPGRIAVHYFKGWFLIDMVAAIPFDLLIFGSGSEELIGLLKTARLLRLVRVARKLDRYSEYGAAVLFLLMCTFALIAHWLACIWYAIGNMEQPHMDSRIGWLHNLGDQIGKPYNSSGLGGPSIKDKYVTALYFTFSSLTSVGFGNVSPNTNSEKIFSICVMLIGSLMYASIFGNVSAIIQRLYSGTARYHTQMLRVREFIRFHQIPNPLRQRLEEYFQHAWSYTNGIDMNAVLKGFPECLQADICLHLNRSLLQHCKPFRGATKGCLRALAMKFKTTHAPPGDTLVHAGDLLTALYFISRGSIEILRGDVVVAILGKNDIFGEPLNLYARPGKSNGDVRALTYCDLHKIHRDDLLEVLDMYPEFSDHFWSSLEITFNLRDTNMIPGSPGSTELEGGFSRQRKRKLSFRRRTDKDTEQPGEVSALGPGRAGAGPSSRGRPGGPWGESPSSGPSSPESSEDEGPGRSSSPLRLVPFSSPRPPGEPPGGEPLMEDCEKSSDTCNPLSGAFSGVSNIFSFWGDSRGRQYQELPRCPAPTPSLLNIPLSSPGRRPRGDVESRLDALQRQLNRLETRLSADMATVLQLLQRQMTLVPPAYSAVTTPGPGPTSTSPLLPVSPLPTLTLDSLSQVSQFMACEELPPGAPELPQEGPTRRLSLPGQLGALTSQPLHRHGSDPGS
Chain of Amine oxidase [flavin-containing] A (P21397 whole entry): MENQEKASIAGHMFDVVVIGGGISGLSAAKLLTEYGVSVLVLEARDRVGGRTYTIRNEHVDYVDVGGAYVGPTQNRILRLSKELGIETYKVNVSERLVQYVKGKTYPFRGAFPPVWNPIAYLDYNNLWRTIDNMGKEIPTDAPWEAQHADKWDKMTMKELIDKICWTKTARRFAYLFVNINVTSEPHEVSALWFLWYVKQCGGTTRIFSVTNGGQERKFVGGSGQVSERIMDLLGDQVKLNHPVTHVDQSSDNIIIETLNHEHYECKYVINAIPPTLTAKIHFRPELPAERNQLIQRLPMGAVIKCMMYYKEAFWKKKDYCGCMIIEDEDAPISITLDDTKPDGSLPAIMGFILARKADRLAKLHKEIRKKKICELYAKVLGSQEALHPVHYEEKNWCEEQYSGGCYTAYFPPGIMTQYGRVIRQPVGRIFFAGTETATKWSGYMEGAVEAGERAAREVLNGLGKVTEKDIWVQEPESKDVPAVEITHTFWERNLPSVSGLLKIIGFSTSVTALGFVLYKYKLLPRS
Chain of Metabotropic glutamate receptor 8 (P70579 whole entry): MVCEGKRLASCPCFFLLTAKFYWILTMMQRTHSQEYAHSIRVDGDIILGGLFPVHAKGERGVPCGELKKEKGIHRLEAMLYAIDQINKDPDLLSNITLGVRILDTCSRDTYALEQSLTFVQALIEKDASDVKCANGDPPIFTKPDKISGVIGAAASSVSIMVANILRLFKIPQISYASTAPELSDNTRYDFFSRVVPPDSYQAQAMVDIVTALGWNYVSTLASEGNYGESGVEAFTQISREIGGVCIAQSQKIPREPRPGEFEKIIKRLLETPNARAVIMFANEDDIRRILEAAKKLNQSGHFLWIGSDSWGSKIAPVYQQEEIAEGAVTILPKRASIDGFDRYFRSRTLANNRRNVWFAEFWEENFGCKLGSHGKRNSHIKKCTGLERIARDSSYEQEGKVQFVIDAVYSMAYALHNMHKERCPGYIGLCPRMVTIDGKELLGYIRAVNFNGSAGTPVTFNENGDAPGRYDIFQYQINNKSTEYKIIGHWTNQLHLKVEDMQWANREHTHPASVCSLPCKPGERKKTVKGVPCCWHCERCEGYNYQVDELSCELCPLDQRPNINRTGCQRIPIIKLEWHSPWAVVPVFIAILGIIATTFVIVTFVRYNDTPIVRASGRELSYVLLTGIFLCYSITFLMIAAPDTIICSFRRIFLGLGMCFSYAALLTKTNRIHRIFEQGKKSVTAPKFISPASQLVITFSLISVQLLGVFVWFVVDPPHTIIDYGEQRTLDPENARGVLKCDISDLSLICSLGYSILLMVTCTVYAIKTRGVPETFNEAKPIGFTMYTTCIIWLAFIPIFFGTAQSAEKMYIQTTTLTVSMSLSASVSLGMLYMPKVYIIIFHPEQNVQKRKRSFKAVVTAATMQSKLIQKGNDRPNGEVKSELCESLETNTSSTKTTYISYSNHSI

## FC(F)(F)c1nccc2cc(Nc3n[nH]c4ncccc34)ccc12
[1]
  bioavailability: 31.6%
[2]
  Tmax: 2 h
[3]
  AUC: 25300 ng·h/mL
[4]
  Vd: 4.3 L/kg
[5]
  bioavailability: 58%
[6]
  Cmax: 630 nM
[7]
  half-life: 3.98 h
[8]
  Kp uu at 24 h: 0.09
[9]
  CLint scaled at 1 µM: 18.1 mL/min/kg
[10]
  concentration: 322 nM
[11]
  concentration: 148 nM
[12]
  inhibition at 10 µM: < 50%
[13]
  Activity: Non-Toxic
[14]
  Activity: Non-Toxic
[15]
  EC50: > 10 µM
[16]
  AUC(0-inf): 1.55 µM·h
[17]
  fraction unbound at 4 h: 0.016
[18]
  EC50: > 10 µM
[19]
  EC50: > 30 µM
[20]
  Activity: Not Active
[21]
  fraction unbound at 24 h: > 0.001
[22]
  inhibition at 10 µM: < 50%
[23]
  IC50: 1.5 µM
[24]
  fraction unbound at 4 h: 0.01
[25]
  Kp at 24 h: 1.51
[26]
  IC50: > 30 µM
[27]
  logP: 3.78
[28]
  IC50: > 30 µM
[29]
  Activity: Not Active
[30]
  Activity: Non-Toxic
[31]
  Cmax: 2050 nM
